High-throughput results (PubChem BioAssay)
OX1R antag-1: OX1R (HCRTR1) antagonists, primary screen, fluorescence, CHO/OX1R cells, Fluo-8 calcium, orexin A. AID 434989, 2010. inhibition, % at 5 µM. 0.43% of 330,000 active. Fluo-8 calcium fluorescence. Orexin/Hypocretin receptor type 1 (Homo sapiens), O43613;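 active means inhibition above its plate's threshold, mean inhibition of all tested compounds on the plate plus 3 SD, cut at about 37% in these data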;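 further: 0% = orexin A challenge wells and 100% = SB-334867-A antagonist wells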
Target sequence (O43613 whole entry, looked up): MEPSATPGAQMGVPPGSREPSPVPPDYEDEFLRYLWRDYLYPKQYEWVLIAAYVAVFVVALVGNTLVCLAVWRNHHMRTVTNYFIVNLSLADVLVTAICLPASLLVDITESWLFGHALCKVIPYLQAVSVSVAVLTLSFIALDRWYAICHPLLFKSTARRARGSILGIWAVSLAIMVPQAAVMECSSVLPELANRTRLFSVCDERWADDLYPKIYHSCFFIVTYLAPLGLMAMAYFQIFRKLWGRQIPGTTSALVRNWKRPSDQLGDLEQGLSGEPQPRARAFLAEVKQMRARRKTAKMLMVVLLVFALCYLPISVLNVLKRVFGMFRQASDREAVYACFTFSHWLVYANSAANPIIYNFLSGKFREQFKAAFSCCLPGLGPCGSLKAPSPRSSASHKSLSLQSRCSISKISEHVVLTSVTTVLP
GPR7 antag: GPR7 receptor antagonists, primary screen, cell-based, fluorescence, single concentration; Neuropeptides B/W receptor type 1 (Homo sapiens), P48145; GPR7-expressing cells, fluorescence antagonist assay; inhibition, % at 4.4 µM; 1.1% of 290,000 active; AID 1861, 2009; in the data active means inhibition above about 16%, passing the limit was not always enough;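 further: cells stimulated with the agonist NPW; 0% = agonist with vehicle and 100% = vehicle without agonist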
CHO parental Ca: ATP-evoked calcium signal inhibitors, parental CHO, primary screen, counter-screen for OX1R antagonist project, cell-based, fluorescence, Fluo-8 calcium dye; parental CHO-K1, ATP-induced calcium, Fluo-8 fluorescence; inhibition, % at 5.6 µM; 0.63% of 330,000 active; AID 463079, 2010;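 active means inhibition above that plate's mean sample inhibition plus 3 SD, cut at about 26% in these data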;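 further: 0% = ATP-challenged DMSO wells and 100% = DMSO wells without ATP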
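material = parental CHO cells | also added = ATP as calcium-mobilizing challenge | dosing = single point at 5.6 µM | detection = intracellular calcium via Fluo-8 no-wash fluorescent dye | read-out = % inhibition | benchmarks = low control ATP plus DMSO, high control DMSO only | repeats = one well per compound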
TAAR1 ag: human TAAR1 agonists, primary screen, Fluo-8 calcium fluorescence, CHO RD-HGA16 cells | 0.99% of 360,000 active | activation, % at 3 µM | AID 624467, 2012 | vehicle wells 0%, saturating PEA agonist 100%;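 active means activation above the mean activation of all test compounds in the run plus 3 SD, cut at about 38% in these data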
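Test system: RD-HGA16 (CHO) cells co-expressing Gα16 and hTAAR1 / Benchmarks: DMSO vehicle as 0%, PEA at EC100 as 100% / Repeats: no replicates (n 1) / Measure: % activation from peak over basal fluorescence ratio, DMSO-to-PEA scaled / Timing: 17-24 h plating, Fluo-8 75 min 37 °C, 30 min RT / Technique: kinetic Fluo-8 calcium fluorescence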
OX1R antag-2: antagonists of human orexin 1 receptor (OX1R). Orexin/Hypocretin receptor type 1 (Homo sapiens), O43613. inhibition, % at 6.6 µM. OX1R-expressing cells, FRET antagonist read-out. 1.8% of 330,000 active; in the data active means inhibition mostly above about 38%, no sharp cut-off; inactive means mostly below about 40%;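 further: 0% = agonist challenge alone and 100% = reference antagonist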
TAAR1 antag: human TAAR1 antagonists, primary screen, Fluo-8 calcium fluorescence, CHO RD-HGA16 cells | AID 624466, 2012 | 1.5% of 360,000 active | Trace amine-associated receptor 1 (Homo sapiens), Q96RJ0 | antagonist | inhibition, % at 3 µM;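 active means inhibition above a per-plate cutoff, the mean inhibition of test compounds on that plate plus 3 SD, cut at about 49% in these data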;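 further: 0% = DMSO plus EC80 beta-PEA response and 100% = DMSO alone without agonist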
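System: CHO RD-HGA16 cells bearing hTAAR1. Reagent: EC80 β-phenethylamine stimulus. Schedule: seeding 17-24 h prior, 75-min 37 °C, 30-min RT dye loading. Signal: Fluo-8 intracellular calcium dye fluorescence, real-time kinetic reads. Read-out: % inhibition from peak post-agonist over basal fluorescence ratio. Benchmarks: vehicle wells and EC80 agonist wells. Replicates: n of 1.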
nonsel antag count: nonselective antagonists in TAAR1 counter-screen cells, counter-screen for hTAAR1 antagonist project, cell-based, fluorescence, calcium; shares compounds with TAAR1 antag; counterscreen cell line, antagonist mode; inhibition, % at 3 µM; 77% of 2,400 active; AID 651780, 2012; in the data active means inhibition above about 22%;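 further: CHO-Ga16 host cells stimulated with ATP at an EC80 level; 0% = agonist EC80 plus vehicle and 100% = vehicle without agonist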
TAAR1 ant conf: human TAAR1 antagonists, retest of hits, confirmation, cell-based, fluorescence; AID 651785, 2012; inhibition, % at 3 µM; TAAR1-expressing cells, fluorescence antagonist read-out; shares compounds with TAAR1 antag; 40% of 2,400 active; in the data active means inhibition above about 49%;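 further: CHO-Ga16 host cells challenged with agonist PEA near its EC80; 0% = agonist at EC80 plus vehicle and 100% = vehicle with no agonist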
Ga16 ag counter: calcium activation in Ga16-expressing cells, counter-screen for TAAR1 antagonist project, cell-based, fluorescence. shares compounds with TAAR1 antag. agonist counterscreen. activation, % at 3 µM. 18% of 2,400 active; in the data active means activation above about 12%;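 further: 0% = vehicle wells and 100% = saturating stimulus response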
TAAR1 ag counter: TAAR1 activation by candidate antagonists – cell-based, fluorescence, counter-screen for TAAR1 antagonist project. hTAAR1 cell line, agonist mode. 2% of 2,400 active. activation, % at 3 µM. shares compounds with TAAR1 antag. AID 651955, 2012; in the data active means activation above about 37%;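 further: CHO cells stably expressing TAAR1 with calcium dye readout; 0% = DMSO vehicle and 100% = full agonist response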
* = called active by the depositor; . = no result shown. In the library only some 4.6% were active in any assay of this set; here they are far more common.

SMILES	OX1R antag-1	GPR7 antag	CHO parental Ca	TAAR1 ag	OX1R antag-2	TAAR1 antag	nonsel antag count	TAAR1 ant conf	Ga16 ag counter	TAAR1 ag counter
CCCCNC(=O)C[C@H]1C[C@@]2(C(=O)OC)C(=C[C@H](C3CCCC3)O[C@@H]2C)N(Cc2ccccc2)C1=O	.	.	.	0	.	-37	.	.	.	.
C[C@H](NC(=O)c1nc[nH]c1C(=O)NCCCCCNC(=O)OC(C)(C)C)C(=O)OC(C)(C)C	-22	-3	-4	18	34	61*	31*	45	9	5
Cc1ccc(Nc2nc(N)nc(CSc3ncccn3)n2)cc1	-29	-3	-12	3	18	2	.	.	.	.
O=C(NCCc1ccc(F)cc1)c1cccc(NC(=O)c2ccccc2)c1	-6	-7	6	14	18	61*	33*	51*	9	9
CCC(CO)Oc1cc(NCc2cccc(OC)c2)c2ncn(C(C)C)c2c1 (stereo not given)	-22	.	-8	14	17	106*	9	2	0	0
COc1ccc(S(=O)(=O)N(C)CC(=O)NCc2ccccc2)cc1OC	-18	-10	-16	-4	2	92*	-1	-4	0	0
Cc1ccc2cc(C#N)c(N3CCN(C(=O)c4ccccc4)CC3)nc2c1	-29	-3	-19	8	13	71*	34*	39	8	3
COc1cccc(CN2C(=O)[C@H]3Cc4c([nH]c5ccccc45)C(C)(C)N3C2=O)c1	-26	.	-9	17	12	61*	25*	42	9	10
O=C(NCc1ccccc1)NC(O)C(Cl)(Cl)Cl (stereo not given)	-13	-7	-10	4	12	5	.	.	.	.
c1ccc(CNc2ncnc3c2oc2ccccc23)nc1	-9	-11	-6	2	11	10	.	.	.	.
CCOc1nc(C)cc(C)c1S(=O)(=O)c1cccc(Cl)c1	-29	-19	10	0	21	-8	.	.	.	.
COc1cccc(C(=O)N(Cc2ccc(N(C)C)cc2)C2CCS(=O)(=O)C2)c1 (stereo not given)	-12	-5	-8	-2	8	106*	4	-4	5	4
O=C(c1cc(-c2ccncc2)nc2ccccc12)N1CCN(S(=O)(=O)/C=C/c2ccccc2)CC1	-14	-19	-26	21	17	70*	29*	45	9	8
Cc1ccccc1OCC(=O)N=Nc1c(O)n(C)c2ccccc12	-15	-12	-17	6	25	54*	27*	46	6	9
CC1CN(C)CCC1OC(=O)c1ccccc1 (stereo not given)	.	-11	.	1	.	-1	.	.	.	.
COC(=O)c1cccc(C#CC(NP(=O)(c2ccccc2)c2ccccc2)c2ccccc2)c1 (stereo not given)	-28	.	-14	16	19	72*	28*	36	2	2
COc1cc(NC(=O)c2ccno2)cc(C(=O)Nc2cccc(C(F)(F)F)c2)c1	15	.	27	18	18	38	.	.	.	.
O=C(N=C1N=C2C=CC=CN2Cc2ccccc21)c1ccc(S(=O)(=O)N2CCOCC2)cc1	-21	-7	-10	4	14	-13	.	.	.	.
O=C(NCc1ccc(Cl)cc1)c1cc(S(=O)(=O)N2CCCCC2)c[nH]1	-8	-10	6	5	14	-3	.	.	.	.
Cc1onc(-c2c(F)cccc2Cl)c1C(N)=S	-19	4	-2	6	7	0	.	.	.	.
COC(=O)c1ccccc1NC(=O)COC(=O)/C=C/c1cccs1	-29	.	-31	8	19	60*	21	37	4	1
C=C(C)COc1ccc(-c2n[nH]c(C)c2-c2ccc(OC)cc2)c(O)c1	-20	-24	-1	7	26	62*	6	9	7	11
Cc1ccc(/C=C(/NC(=O)c2ccccc2)C(=O)NCCc2c[nH]c3ccccc23)o1	4	8	-16	17	41	58*	25*	42	8	8
CCN1C(=O)c2ccc(C(=O)O)cc2C1=O	-6	-10	3	6	23	4	.	.	.	.
O=C(Nc1ccc(-c2noc(CCc3ccccc3)n2)cc1)c1cccnc1	16	2	9	24	26	69*	37*	51*	14*	14
COc1ccc(CCNCC(O)COc2cccc(Br)c2)cc1 (stereo not given)	-47	0	-27	14	28	-12	.	.	.	.
CCC(=O)N1CCN(c2ccccc2NC(=O)c2ccc(-c3cccc([N+](=O)[O-])c3)o2)CC1	-23	-15	-23	12	12	55*	26*	50*	6	2
O=C(N/N=C\c1cccc(F)c1)c1ccc(-c2ccccc2)cc1	.	-20	.	-1	.	57*	-5	29	0	-2
CC(C)NC(=O)c1ccc(COCC(F)(F)C(F)F)cc1	-18	2	-2	9	11	2	.	.	.	.
CCOC(=O)C1CCCN(CC(=O)c2c[nH]c3ccc(C)cc23)C1 (stereo not given)	-15	-4	-19	16	6	-4	.	.	.	.
